Laboratory results as given in ChEMBL document CHEMBL2177094, “Structure dependence of long-chain [18F]fluorothia fatty acids as myocardial fatty acid oxidation probes” (J Med Chem, 2012).

Experiments:
[1] = tested on: Heart; assay: Biodistribution in overnight fasted Sprague-Dawley rat heart aqueous fraction at 0.7 to 1.4 MBq, iv preincubated with POCA for 2 hrs before compound administration measured at 120 mins post treatment by Folch-type extraction method; type: ADME, organism-based; conditions: in vivo
Method in brief: (§1)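 Female Sprague-Dawley rats, fasted overnight, under isoflurane (3.5% induction, 1.5% maintenance). [18F] tracer in 0.5–1.0% BSA/saline was given by tail vein. POCA group: 30 mg/kg i.p. 120 min before tracer. About 0.5 g tissue was homogenized and sonicated in chloroform/methanol (2:1) at 0 °C, then 40% urea and 5% H2SO4 were added and spun 10 min at 1,800 g. Aqueous, organic and pellet fractions were counted as % of total.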

[2] = tested on: Liver; assay: Drug uptake in overnight fasted Sprague-Dawley rat liver at 9 to 11 MBq, iv at 5 mins by microPET analysis; type: ADME, organism-based; conditions: in vivo
Method in brief: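 Female rats fasted overnight, under isoflurane. 18F-labelled tracer (9–11 MBq) given into a tail vein. Dynamic PET acquisition over the upper thorax for 50 min, then a static whole-body scan 55–115 min post-injection. 2–5 rats per tracer.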

[3] = tested on: Blood; assay: Drug uptake in overnight fasted Sprague-Dawley rat blood at 0.7 to 1.4 MBq, iv preincubated with POCA for 2 hrs before compound administration measured at 30 mins post treatment; type: ADME, organism-based; conditions: in vivo, 0.5 h
Method in brief: (§2)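 Overnight-fasted female Sprague-Dawley rats under isoflurane received the [18F] tracer in 0.5–1.0% BSA/saline by tail vein. POCA group: 30 mg/kg i.p. 2 h before tracer. Tissues were excised at 30 or 120 min, weighed and gamma-counted with decay correction. Uptake = % dose kg/g, i.e. CPM tissue × body wt (kg) × 100 / (tissue wt (g) × CPM dose). n = 5–6.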

[4] = tested on: Liver; assay: Biodistribution in overnight fasted Sprague-Dawley rat liver pellet fraction at 0.7 to 1.4 MBq, iv preincubated with POCA for 2 hrs before compound administration measured at 30 mins post treatment by Folch-type extraction method; type: ADME, organism-based; conditions: in vivo, 0.5 h; method in brief: as §1
[5] = tested on: Muscle tissue; assay: Biodistribution in overnight fasted Sprague-Dawley rat muscle pellet fraction at 0.7 to 1.4 MBq, iv at 30 mins by Folch-type extraction method; type: ADME, organism-based; conditions: in vivo, 0.5 h; method in brief: as §1
[6] = tested on: Heart; assay: Biodistribution in overnight fasted Sprague-Dawley rat heart organic fraction at 0.7 to 1.4 MBq, iv at 30 mins by Folch-type extraction method; type: ADME, organism-based; conditions: in vivo, 0.5 h; method in brief: as §1
[7] = tested on: Heart; assay: Biodistribution in overnight fasted Sprague-Dawley rat heart pellet fraction at 0.7 to 1.4 MBq, iv at 120 mins by Folch-type extraction method; type: ADME, organism-based; conditions: in vivo, 2 h; method in brief: as §1
[8] = tested on: Lung; assay: Drug uptake in overnight fasted Sprague-Dawley rat lung at 0.7 to 1.4 MBq, iv at 120 mins; type: ADME, organism-based; conditions: in vivo, 2 h
Method in brief: (§3)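 Female rats fasted overnight, under isoflurane (3.5% induction, 1.5% maintenance). 18F-labelled tracer formulated in 0.5–1.0% BSA/saline, injected via tail vein. Tissues harvested at 30 or 120 min, weighed, gamma-counted, decay-corrected. Uptake expressed as % dose kg/g, i.e. tissue CPM × body wt (kg) × 100 / (tissue wt (g) × dose CPM). POCA groups received 30 mg/kg i.p. 2 h before tracer. n = 5–6.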

[9] = tested on: Heart; assay: Biodistribution in overnight fasted Sprague-Dawley rat heart pellet fraction at 0.7 to 1.4 MBq, iv preincubated with POCA for 2 hrs before compound administration measured at 120 mins post treatment by Folch-type extraction method; type: ADME, organism-based; conditions: in vivo; method in brief: as §1
[10] = tested on: Muscle tissue; assay: Ratio of drug uptake in overnight fasted Sprague-Dawley rat muscle at 0.7 to 1.4 MBq, iv preincubated with POCA for 2 hrs before compound administration measured at 120 mins post treatment to drug uptake in overnight fasted Sprague-Dawley rat muscle at 0.7 to 1.4 MBq, iv at 120 mins; type: ADME, organism-based; conditions: in vivo
Method in brief: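 Ratio of skeletal muscle uptake (% dose kg/g) 120 min after tail-vein tracer in rats given POCA 30 mg/kg i.p. 2 h beforehand to that in fasted control rats. Radioactivity was decay-corrected and normalized to tissue and body weight.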

[11] = tested on: Kidney; assay: Drug uptake in overnight fasted Sprague-Dawley rat kidney at 0.7 to 1.4 MBq, iv at 120 mins; type: ADME, organism-based; conditions: in vivo, 2 h; method in brief: as §3
[12] = tested on: Bone; assay: Drug uptake in overnight fasted Sprague-Dawley rat bone at 0.7 to 1.4 MBq, iv preincubated with POCA for 2 hrs before compound administration measured at 30 mins post treatment; type: ADME, organism-based, Bone element; conditions: in vivo, 0.5 h; method in brief: as §2
[13] = tested on: Heart; assay: Metabolic stability in overnight fasted Sprague-Dawley rat heart at 9 to 11 MBq, iv measured at 55 to 115 mins by microPET analysis; type: ADME, organism-based; conditions: in vivo
[14] = tested on: Heart; assay: Ratio of drug uptake in overnight fasted Sprague-Dawley rat heart at 0.7 to 1.4 MBq, iv at 30 mins to drug uptake in overnight fasted Sprague-Dawley rat heart at 0.7 to 1.4 MBq, iv preincubated with POCA for 2 hrs before compound administration measured at 30 mins post treatment; type: ADME, organism-based; conditions: in vivo, 0.5 h
Method in brief: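 Ratio of heart uptake (% dose kg/g) 30 min after tail-vein tracer in fasted control rats to that in rats given POCA 30 mg/kg i.p. 2 h before tracer. Tissue radioactivity was decay-corrected and weight-normalized.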

| Drug uptake [1] [%] | Drug uptake [2] | Drug uptake [3] [%IDKg/g] | Drug uptake [4] [%] | Drug uptake [5] [%] | Drug uptake [6] [%] | Drug uptake [7] [%] | Drug uptake [8] [%IDKg/g] | Drug uptake [9] [%] | Ratio [10] | Drug uptake [11] [%IDKg/g] | Drug uptake [12] [%IDKg/g] | Stability [13] | Ratio [14] | Compound |
| --- | --- | --- | --- | --- | --- | --- | --- | --- | --- | --- | --- | --- | --- | --- |
| 7.53 | Active | 0.0633 | 38.07 | 43.18 | 38.56 | 76.93 | 0.0183 | 24.47 | 2.7 | 0.1014 | 0.179 | – | – | O=C(O)CCSCCCCCCCCCCCC[18F] |
| 4.19 | Active | 0.0606 | 24.88 | 59.12 | 8.46 | 88.78 | 0.0228 | 29.14 | – | 0.1244 | 0.1475 | Stable | – | O=C(O)CCSCCCC/C=C\CCCCCCCC[18F] |
| 3.39 | Active | 0.051 | 16.53 | 32.22 | 17.29 | 71.45 | 0.0339 | 21.68 | – | 0.0726 | 0.2289 | – | 1.7 | O=C(O)CCSCCCCCCCCCCCCCC[18F] |
| 3.3 | Active | 0.051 | 34.35 | 38.95 | 25.81 | 67.39 | 0.0702 | 22.48 | 2.2 | 0.1629 | 0.1037 | – | – | O=C(O)CCCCSCCCCCCCCCCCC[18F] |
